{"data": "Assay results collected from several papers", "target": "Serine/threonine-protein kinase Chk2 (CHEK2, Homo sapiens, UniProt O96017)", "note": "Lines come from different studies, so protocols differ."}
{"Compound": "C[C@@H](c1ccc(-n2cnc3c(N)ncnc32)cc1)N1CCc2nn(C)c(Cc3ccccc3)c2C1=O", "test": "binding, competition with immobilised ligand", "conditions": "0.1 µM", "remaining binding [%]": 100}
{"Compound": "O=C(c1ccc(Nc2ncc(Cl)c(-c3cc4ccccc4s3)n2)cc1)N1CCC(N2CCCC2)CC1", "test": "binding, competition with immobilised ligand", "conditions": "1 µM", "remaining binding [%]": 82}
{"Compound": "c1cncc(-c2cccc(Nc3nccc(NC4CCCCC4)n3)c2)c1", "test": "binding, competition with immobilised ligand", "conditions": "10 µM", "remaining binding [%]": 97}
{"Compound": "CN(C)c1ncc(F)c(-c2cnn3ncccc23)n1", "test": "binding", "conditions": "1 µM", "remaining binding [%]": 100}
{"Compound": "Nc1ncc2c(n1)-c1c([nH]c3ccc(C#CC4CC4)cc13)CCCC2", "test": "binding, competition with immobilised ligand", "conditions": "1 µM", "remaining binding [%]": 86}
{"Compound": "C[C@@H]1CCN(c2nccc(-c3cnn4ncccc34)n2)C1", "test": "binding", "conditions": "1 µM", "remaining binding [%]": 71}
{"Compound": "CCN1CCN(Cc2ccc(C(=O)Nc3ccc(C)c(Oc4ccc5c(c4)CC(=O)N5)c3)cc2C(F)(F)F)CC1", "test": "binding, competition with immobilised ligand", "conditions": "1 µM", "remaining binding [%]": 100}
{"Compound": "O=C(NCc1ncc(C(F)(F)F)cc1Cl)c1ccc2c(c1)C1(CCS(=O)(=O)CC1)[C@H](C1CC1)N2S(=O)(=O)c1ccc(F)cc1", "test": "cell-free assay, competition with immobilised ligand", "conditions": "1 µM", "remaining binding [%]": 100}
{"Compound": "COc1ccnn2ncc(-c3ccnc(N(C)C)n3)c12", "test": "binding", "conditions": "1 µM", "remaining binding [%]": 87}
{"Compound": "NC(=O)c1nc(Nc2ccccc2)sc1NC(=O)C1CCCCC1", "test": "cell-free assay, competition with immobilised ligand", "conditions": "10 µM", "remaining binding [%]": 2.7}
{"Compound": "CN(C)c1nccc(-c2cnc3ncccn23)n1", "test": "binding", "conditions": "1 µM", "remaining binding [%]": 79}
{"Compound": "O=C(NCCCN1CCOCC1)c1ccc(Nc2ncc(Cl)c(-c3ccc(Cl)s3)n2)cc1", "test": "binding, competition with immobilised ligand", "conditions": "1 µM", "remaining binding [%]": 82}
{"Compound": "CNC(=O)Nc1ccc2c(c1)CC[C@@]21OC(=O)N(CC(=O)N(Cc2ccc(F)cc2)[C@@H](C)C(F)(F)F)C1=O", "test": "cell-free assay, competition with immobilised ligand", "conditions": "1 µM", "remaining binding [%]": 100}
{"Compound": "F[C@@H]1CCN(c2nccc(-c3cnn4ncccc34)n2)C1", "test": "binding", "conditions": "1 µM", "remaining binding [%]": 100}
{"Compound": "Cc1cc(-n2nc(Cc3cc(F)cc(C(F)(F)F)c3)nc2C)ccc1C(N)=O", "test": "cell-free assay, competition with immobilised ligand", "conditions": "1 µM", "remaining binding [%]": 100}
{"Compound": "COc1cnc(Nc2cccc(S(N)(=O)=O)c2)nc1N1CCN(c2ccccc2)C(=O)C1", "test": "binding, competition with immobilised ligand", "conditions": "1 µM", "remaining binding [%]": 86}
{"Compound": "COc1cccc(CNC(=O)c2nc3scc(COCc4ccc(C(=O)O)cc4)c3c(=O)[nH]2)c1", "test": "cell-free assay, competition with immobilised ligand", "conditions": "1 µM", "remaining binding [%]": 92}
{"Compound": "O=C(NCCCN1CCOCC1)c1ccc(Nc2nccc(-c3cc4ccccc4s3)n2)cc1", "test": "binding, competition with immobilised ligand", "conditions": "1 µM", "remaining binding [%]": 79}
{"Compound": "CCC(=N\\O)/C(C)=C/c1ccc(F)cc1", "test": "cell-free assay, competition with immobilised ligand", "conditions": "1 µM", "remaining binding [%]": 85}
{"Compound": "CN(c1nccc(-c2cnn3ncccc23)n1)C1CC1", "test": "binding", "conditions": "1 µM", "remaining binding [%]": 100}
{"Compound": "Cn1nc(C(=O)NCc2ccc(C(=O)O)cc2)cc1-c1ccc2[nH]ccc2c1", "test": "cell-free assay, competition with immobilised ligand", "conditions": "0.1 µM", "remaining binding [%]": 100}
{"Compound": "O=C(NCC1CCOCC1)c1n[nH]cc1NC(=O)c1c(F)cccc1F", "test": "binding, competition with immobilised ligand", "conditions": "1 µM", "remaining binding [%]": 97}
{"Compound": "CO[C@@H](C)c1c(Nc2ccc([C@@H](N(C)C(=O)C3CCS(=O)(=O)CC3)C(F)(F)F)cc2)cnc2cc(Cl)nn12", "test": "cell-free assay, competition with immobilised ligand", "conditions": "1 µM", "remaining binding [%]": 100}
{"Compound": "N[C@@H]1CCN(c2nccc(-c3cnn4ncccc34)n2)C1", "test": "binding", "conditions": "1 µM", "remaining binding [%]": 100}
